Measured values taken from ChEMBL document CHEMBL3286255, “Rational design and synthesis of novel thiazolidin-4-ones as non-nucleoside HIV-1 reverse transcriptase inhibitors” (Bioorg Med Chem, 2014).

Assays:
[1] = Selectivity index, ratio of CC50 for human TZM-bl cells to EC50 for R5 tropic Human immunodeficiency virus 1 VB59 subtype C; type: toxicity, cell-based; settings: read-out: Ratio CC50/EC50
[2] = test system: Human immunodeficiency virus 1; experiment: Antiviral activity against X4 tropic Human immunodeficiency virus 1 UG070 subtype D infected in human TZM-bl cells assessed as reduction in virus-induced cytopathic effect after 48 hrs by luminescence assay; type: functional, organism-based
Summary of the method: (§1)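 TZM-bl cells (HeLa-derived; CD4, CXCR4, CCR5; LTR-driven luciferase) seeded 1×10^4/well, left overnight at 37 °C, 5% CO2, then infected with 400 TCID50 virus for 2 h. Serial compound dilutions added in duplicate, only at levels giving >50% viability. […] Mean of two independent assays; nevirapine as positive control.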

[3] = test system: Human immunodeficiency virus 1; experiment: Antiviral activity against X4 tropic Human immunodeficiency virus 1 3B subtype B infected in human TZM-bl cells assessed as reduction in virus-induced cytopathic effect after 48 hrs by luminescence assay; type: functional, organism-based; summary of the method: as §1
[4] = Selectivity index, ratio of CC50 for human TZM-bl cells to EC50 for X4 tropic Human immunodeficiency virus 1 UG070 subtype D; type: toxicity, cell-based; settings: read-out: Ratio CC50/EC50
[5] = test system: Human immunodeficiency virus 1; experiment: Antiviral activity against R5 tropic Human immunodeficiency virus 1 VB59 subtype C infected in human TZM-bl cells assessed as reduction in virus-induced cytopathic effect after 48 hrs by luminescence assay; type: functional, organism-based; summary of the method: as §1
[6] = Selectivity index, ratio of CC50 for human TZM-bl cells to EC50 for R5 tropic Human immunodeficiency virus 1 ADA5 subtype B; type: toxicity, cell-based; settings: read-out: Ratio CC50/EC50
[7] = Cytotoxicity against human TZM-bl cells after 48 hrs by MTT assay; type: cell-based
Summary of the method: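 TZM-bl cells seeded 1×10^4/well and left overnight at 37 °C, 5% CO2. Medium then replaced with a two-fold dilution series of compound in quadruplicate. […] Mean of three independent assays.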

[8] = test system: Human immunodeficiency virus; experiment: Inhibition of HIV reverse transcriptase at 100 ug/ml after 1 hr by ELISA relative to control
Summary of the method: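 Kit ELISA for HIV RT. Template/primer, biotin- and DIG-labelled dNTPs and RT enzyme in lysis buffer incubated 1 h at 37 °C. Product captured on streptavidin, detected with anti-DIG-peroxidase and ABTS substrate, and read at 405 nm. Percent inhibition calculated against a no-inhibitor sample.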

[9] = test system: Human immunodeficiency virus 1; experiment: Antiviral activity against R5 tropic Human immunodeficiency virus 1 ADA5 subtype B infected in human TZM-bl cells assessed as reduction in virus-induced cytopathic effect after 48 hrs by luminescence assay; type: functional, organism-based; summary of the method: as §1
[10] = Selectivity index, ratio of CC50 for human TZM-bl cells to EC50 for X4 tropic Human immunodeficiency virus 1 3B subtype B; type: toxicity, cell-based; settings: read-out: Ratio CC50/EC50
[11] = Human immunodeficiency virus 1, UG070 subtype D, TZM-bl, 48 h, read-out: EC50
[12] = Human immunodeficiency virus 1, 3B subtype B, TZM-bl, 48 h, read-out: EC50
[13] = Human immunodeficiency virus 1, VB59 subtype C, TZM-bl, 48 h, read-out: EC50
[14] = Human immunodeficiency virus 1, ADA5 subtype B, TZM-bl, 48 h, read-out: EC50

| SMILES | selectivity ratio [1] | EC50 [2, 11] [µM] | EC50 [3, 12] [µM] | selectivity ratio [4] | EC50 [5, 13] [µM] | selectivity ratio [6] | CC50 at 48 h [7] [µM] | inhibition [8] [%] | EC50 [9, 14] [µM] | selectivity ratio [10] | EC50 ([2]; tzm-bl) | EC50 ([5]; tzm-bl) | EC50 ([3]; tzm-bl) | EC50 ([9]; tzm-bl) |
| --- | --- | --- | --- | --- | --- | --- | --- | --- | --- | --- | --- | --- | --- | --- |
| COc1cc(OC)nc(N2C(=O)CSC2c2c(Cl)cccc2[N+](=O)[O-])n1 (configuration not stated) | 367 | 0.27 | 0.1 | 298 | 0.22 | 366 | 80.6 | 79.4 | 0.22 | 806 | – | – | – | – |
| Cc1cc(C)nc(N2C(=O)CSC2c2ccc(C#N)cc2)n1 (configuration not stated) | – | – | 115 | – | – | 1.13 | 113 | 41.5 | 99.3 | 0.97 | Not Active | Not Active | – | – |
| Cc1cc(N2C(=O)CSC2c2ccc(C#N)cc2)nc(C)c1Br (configuration not stated) | – | – | – | – | – | 1.11 | 43.8 | 37.5 | 39.1 | – | – | – | Not Active | – |
| Cc1cc(C)nc(N2C(=O)CSC2c2ccc(C#N)cc2)c1 (configuration not stated) | 3.18 | 51.1 | 40.4 | 2.9 | 46.5 | 5.62 | 148 | 37.9 | 26.4 | 3.66 | – | – | – | – |
| Cc1ccc(S(=O)(=O)NN2C(=O)CSC2c2c(Cl)cccc2Cl)cc1 (configuration not stated) | – | – | 29.4 | – | – | 16.6 | 75.7 | 57.9 | 4.55 | 2.57 | Not Active | Not Active | – | – |
| N#Cc1ccc(NN2C(=O)CSC2c2c(Cl)cccc2Cl)cc1 (configuration not stated) | 2.54 | 36.9 | 30.3 | 1.76 | 25.7 | 12 | 65.3 | 22.2 | 5.42 | 2.14 | – | – | – | – |
| O=C1CSC(c2c(F)cccc2F)N1c1ncnc2[nH]cnc12 (configuration not stated) | 1.05 | 56.5 | 36.3 | 0.71 | 38.6 | 1.45 | 40.5 | 70.4 | 27.8 | 1.11 | – | – | – | – |
| Cc1ccnc2c1NC(=O)c1cccnc1N2C1CC1 [NEVIRAPINE] | 2060 | 0.03 | 0.03 | 2060 | 0.03 | 2060 | 76.1 | 99.2 | 0.03 | 2060 | – | – | – | – |
| COc1cc(OC)nc(N2C(=O)CSC2c2c(F)cccc2Cl)n1 (configuration not stated) | 307 | 0.24 | 0.18 | 409 | 0.32 | 614 | 98.2 | 95.4 | 0.16 | 545 | – | – | – | – |
| N#Cc1ccc(NN2C(=O)CSC2c2c(F)cccc2F)cc1 (configuration not stated) | 0.86 | 56.9 | 42.6 | 0.74 | 48.9 | 1.58 | 42.2 | 34.5 | 26.6 | 1 | – | – | – | – |
| Cc1ccnc(N2C(=O)CSC2c2ccc(C#N)cc2)n1 (configuration not stated) | – | – | 85.7 | – | – | 2.2 | 121 | 43.5 | 55 | 1.41 | Not Active | Not Active | – | – |
| COc1cccc(OC)c1C1SCC(=O)N1c1cc(C)c(Br)c(C)n1 (configuration not stated) | 34.6 | 2.36 | 2.22 | 36.3 | 2.48 | 56.8 | 85.8 | 85.5 | 1.51 | 38.6 | – | – | – | – |
| Cc1cc(N2C(=O)CSC2c2c(Cl)cccc2[N+](=O)[O-])nc(C)c1Br (configuration not stated) | – | – | – | – | – | – | – | 77.8 | – | – | – | – | – | – |
| Cc1cccc(C)c1C1SCC(=O)N1NC(=O)c1ccncc1 (configuration not stated) | – | 38.8 | 29.4 | 1.11 | – | 2.29 | 43.4 | 14.2 | 18.9 | 1.47 | – | Not Active | – | – |
| O=C(NN1C(=O)CSC1c1c(Cl)cccc1Cl)c1ccncc1 (configuration not stated) | 6.47 | – | 36.7 | – | 26.3 | 17.5 | 170 | 18.9 | 9.72 | 4.64 | Not Active | – | – | – |
| Cc1ccc(S(=O)(=O)NN2C(=O)CSC2c2c(F)cccc2Cl)cc1 (configuration not stated) | 1.66 | 72.4 | 63.1 | 1.87 | 81.6 | 2.1 | 136 | 56.3 | 64.6 | 2.15 | – | – | – | – |
| N#Cc1ccc(NN2C(=O)CSC2c2c(F)cccc2Cl)cc1 (configuration not stated) | 2.18 | 49.6 | 33.5 | 1.54 | 35 | 4.7 | 76.5 | 26.3 | 16.2 | 2.27 | – | – | – | – |
| O=C1CSC(c2c(Cl)cccc2Cl)N1c1ncnc2[nH]cnc12 (configuration not stated) | – | – | 11.8 | – | – | 1.11 | 13.1 | 50.2 | 11.7 | 1.1 | – | – | – | – |
| Cc1cc(N2C(=O)CSC2c2ccc(C#N)cc2)no1 (configuration not stated) | 2.04 | – | 88.7 | – | 68.7 | 1.72 | 140 | 27.6 | 81.1 | 1.57 | – | – | – | – |
| COc1cccc(OC)c1C1SCC(=O)N1c1cc(C)on1 (configuration not stated) | 6.18 | 18.4 | 11.3 | 6.77 | 20.2 | – | 125 | 62.2 | – | 11 | – | – | – | Not Active |
| N#Cc1ccc(N2C(=O)CSC2c2c(Cl)cccc2Cl)nc1 (configuration not stated) | 8.4 | 7.13 | 20.5 | 8.4 | < 7.13 | 13 | 60 | 42 | 4.62 | 2.92 | – | – | – | – |
| O=C1CSC(c2c(F)cccc2Cl)N1Nc1ccccn1 (configuration not stated) | 28.7 | 4.66 | 2.1 | 32.7 | 5.31 | 40.2 | 153 | 97.5 | 3.79 | 72.7 | – | – | – | – |
| O=C(NN1C(=O)CSC1c1c(F)cccc1Cl)c1ccncc1 (configuration not stated) | – | – | – | – | – | – | 105 | 81.7 | – | – | – | – | Not Active | Not Active |
| Cc1cc(C)nc(N2C(=O)CSC2c2c(Cl)cccc2[N+](=O)[O-])c1 (configuration not stated) | 1690 | 0.08 | 0.02 | 1690 | 0.08 | 1740 | 139 | 91.5 | 0.08 | 6940 | – | – | – | – |
| N#Cc1ccc(C2SCC(=O)N2c2ccc(C#N)cc2)cc1 (configuration not stated) | 1.34 | 63.4 | 67.8 | 1.18 | 55.7 | 1.22 | 75 | – | 61.2 | 1.1 | – | – | – | – |
| COc1cc(OC)nc(N2C(=O)CSC2c2c(OC)cccc2OC)n1 (configuration not stated) | 21.5 | 8.87 | 3.17 | 17.6 | 7.28 | 37.8 | 156 | 93.8 | 4.13 | 49.3 | – | – | – | – |
| COc1cc(OC)nc(N2C(=O)CSC2c2ccc(C#N)cc2)n1 (configuration not stated) | – | – | 68 | – | – | 1.51 | 86.5 | 12.2 | 57 | 1.27 | Not Active | Not Active | – | – |
| COc1cc(OC)nc(N2C(=O)CSC2c2c(Cl)cccc2Cl)n1 (configuration not stated) | 662 | 0.2 | 0.07 | 427 | 0.12 | 855 | 85.4 | 76.8 | 0.1 | 1220 | – | – | – | – |
